The subject of assay [1] is phosphorylated Rb protein in A-549 cell line. In words: Rb phosphorylation by quantitative immunofluorescence. Format: cell-based, human. To be noted: A-549, dose-response. A digest of the protocol: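 A-549 cells were treated with vehicle or test compound (less than 100 µM down to 50 nM) for 24 or 48 hr. Nuclear phospho-Rb was measured by immunofluorescence, and total DNA content per cell gave the cell-cycle phase. Automated image analysis quantified P-Rb changes as dose–response curves, from which IC50 values were taken.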

In assay [2] the test system is A-549 cell line. In words: Cell cycle distribution by total DNA content. To be noted: A-549, 24 and 48 hrs. It counts as cell-based, human. A digest of the protocol:
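A-549 cells treated 24 or 48 hr over a range from below 100 µM down to 50 nM, alongside a reference drug. Total DNA content per cell was quantified to assign cell cycle phase, together with immunofluorescent imaging of nuclear phosphorylated Rb. Automated image analysis quantified changes, and IC50 values were taken from dose–response curves.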

Take `CCN(CC)CCNC(=O)c1c(C)[nH]c(/C=C2\C(=O)Nc3ccc(F)cc32)c1C` [Sunitinib]: the “levels of phosphorylated Rb protein (immunofluorescence)” value in assay [1] is reported as “substantially reduced the extent of phosphorylated Rb protein in a dose-dependent fashion”. For the same compound, the Cell cycle influences result in assay [2] is “increase in the percentage of cells in the S or G2/M phases of the cell cycle, with a concomitant reduction in the G1 phase”.

The values are drawn from PMC6718129 (Drug Design, Development and Therapy, 2019).
